{
  "source": "the RNAGym collection of RNA variant scans (doi:10.1101/gad.245936.114)",
  "parents": {"B1": {"name": "tRNA (parent)", "chain": "CUCUCGGUAGCCAAGUUGGUUUAAGGCGCAAGACUUUAAUUUAUCACUACGAAAUCUUGAGAUCGGGCGUUCGACUCGCCCCCGGGAGAUUUUUUCCUCGAGCAA"}},
  "note": "Variants at the floor of the assay were thinned out.",
  "data": [
    {"variants_of": "B1", "assay": "nonsense suppression (GFP-seq) (ratio to wild type); higher = more function; SUP4oc tRNA, yeast GFP reporter sort-seq", "procedure,_shortened": "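Yeast were grown in raffinose/galactose medium with 80 mg/L adenine, each strain bearing a genome-integrated ochre-suppressor tRNA variant from a ~3% random-mutation library, a galactose-driven GFP ochre reporter, and RFP. After sorting into GFP/RFP bins, every bin was sequenced on an Illumina platform at phred ≥30. The GFPSEQ value, a measure of nonsense suppression, is the weighted bin median GFP/RFP relative to the unmutated parent tRNA, using each variant's estimated cell share per bin as the weight. Only variants with ≥100 reads and ≥30 cells were included.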", "values": [
      {"variant": "C72U C81A", "nonsense suppression": "≤ 0.026"},
      {"variant": "U58C G69A", "nonsense suppression": "≤ 0.026"},
      {"variant": "U8G G73C", "nonsense suppression": "≤ 0.026"},
      {"variant": "G15A U63G C75G", "nonsense suppression": "≤ 0.026"},
      {"variant": "U2G C11U U55G A60U C82G G86C G88U", "nonsense suppression": "≤ 0.026"},
      {"variant": "U20G U55C A74G", "nonsense suppression": "≤ 0.026"},
      {"variant": "A9U C72G", "nonsense suppression": 0.0446},
      {"variant": "U55C U63C", "nonsense suppression": 0.156},
      {"variant": "U63C C81U", "nonsense suppression": 0.142},
      {"variant": "U63C C75A", "nonsense suppression": 1.04},
      {"variant": "G10U G18A C75U", "nonsense suppression": "≤ 0.026"},
      {"variant": "U4A U16A", "nonsense suppression": 0.215},
      {"variant": "C29U G73A", "nonsense suppression": 0.238},
      {"variant": "C29U U35C", "nonsense suppression": 0.0545},
      {"variant": "U63G G78A", "nonsense suppression": 0.0891},
      {"variant": "U21G A89G", "nonsense suppression": 0.0399},
      {"variant": "G7C C29G A30G G61U U70C G85C", "nonsense suppression": "≤ 0.026"},
      {"variant": "G61A C79G", "nonsense suppression": "≤ 0.026"},
      {"variant": "A24C C75U", "nonsense suppression": 1.18},
      {"variant": "C5A G61C", "nonsense suppression": 0.0329},
      {"variant": "G28U C34A A87U", "nonsense suppression": "≤ 0.026"},
      {"variant": "U4C G85A", "nonsense suppression": 0.625},
      {"variant": "A23U A31G", "nonsense suppression": "≤ 0.026"},
      {"variant": "U22G G28U A62U G73U", "nonsense suppression": "≤ 0.026"},
      {"variant": "A14U G26A U57A", "nonsense suppression": "≤ 0.026"},
      {"variant": "A33G U76G", "nonsense suppression": "≤ 0.026"},
      {"variant": "U16C C68U", "nonsense suppression": 1.03},
      {"variant": "U20C A30U", "nonsense suppression": 0.0386},
      {"variant": "C27G U57C G86C", "nonsense suppression": "≤ 0.026"},
      {"variant": "C3U U20G G85A", "nonsense suppression": 0.214},
      {"variant": "A54U G61A", "nonsense suppression": 0.611},
      {"variant": "A24U A33G", "nonsense suppression": 0.117},
      {"variant": "A13C G25A", "nonsense suppression": 0.0288},
      {"variant": "A33U C75A", "nonsense suppression": 0.192},
      {"variant": "U17C U63A C72G", "nonsense suppression": "≤ 0.026"},
      {"variant": "G61C C80U", "nonsense suppression": 0.731},
      {"variant": "U57G U70G", "nonsense suppression": "≤ 0.026"},
      {"variant": "C5G C34U A74U C77A", "nonsense suppression": "≤ 0.026"},
      {"variant": "G15A C68U", "nonsense suppression": 0.0272},
      {"variant": "G7C C11G C79A", "nonsense suppression": "≤ 0.026"},
      {"variant": "U4G A13U", "nonsense suppression": 0.191},
      {"variant": "G26U A74C U76G", "nonsense suppression": "≤ 0.026"},
      {"variant": "A13C G28U", "nonsense suppression": 0.0283},
      {"variant": "G6U A60G G61A G65C", "nonsense suppression": "≤ 0.026"},
      {"variant": "A31G C79U", "nonsense suppression": 0.77},
      {"variant": "A62G C80U C81G", "nonsense suppression": "≤ 0.026"},
      {"variant": "U21G G66C", "nonsense suppression": "≤ 0.026"},
      {"variant": "U4C A31U U57G G88U", "nonsense suppression": "≤ 0.026"},
      {"variant": "A54C G69C C75U U76G G85C", "nonsense suppression": "≤ 0.026"},
      {"variant": "A62U G78A", "nonsense suppression": 0.0537},
      {"variant": "G18U U20C U76G", "nonsense suppression": 0.264},
      {"variant": "C3U A13U C34G", "nonsense suppression": "≤ 0.026"},
      {"variant": "U4A U22G", "nonsense suppression": 0.155},
      {"variant": "U55C G86A", "nonsense suppression": 0.0315},
      {"variant": "G25A C56G C79U", "nonsense suppression": "≤ 0.026"},
      {"variant": "C12U U55G U70G C83U", "nonsense suppression": "≤ 0.026"},
      {"variant": "C11U A24U", "nonsense suppression": 0.031},
      {"variant": "A60G G73C", "nonsense suppression": "≤ 0.026"},
      {"variant": "U16C C29U", "nonsense suppression": 1.11},
      {"variant": "A14C C68U G88A", "nonsense suppression": "≤ 0.026"},
      {"variant": "A9C U63C", "nonsense suppression": 0.202},
      {"variant": "G28A G84A G86C", "nonsense suppression": "≤ 0.026"},
      {"variant": "A24U G84C", "nonsense suppression": 0.107},
      {"variant": "U71C C72G", "nonsense suppression": "≤ 0.026"},
      {"variant": "G15C G25U", "nonsense suppression": "≤ 0.026"},
      {"variant": "C27A U35C G66C G88C", "nonsense suppression": "≤ 0.026"},
      {"variant": "G18U G25A G78U", "nonsense suppression": "≤ 0.026"},
      {"variant": "C29U A87G", "nonsense suppression": 0.438},
      {"variant": "G32C A62U G65C C80A G88A", "nonsense suppression": "≤ 0.026"},
      {"variant": "A33G A54U", "nonsense suppression": 0.0526},
      {"variant": "U16A A33G", "nonsense suppression": 0.0423},
      {"variant": "U4A C79U", "nonsense suppression": 0.0353},
      {"variant": "C12U A31G G65A", "nonsense suppression": "≤ 0.026"},
      {"variant": "U57A G61A", "nonsense suppression": 0.0464},
      {"variant": "U35A U57G C81U G85C A87U", "nonsense suppression": "≤ 0.026"},
      {"variant": "G86U", "nonsense suppression": "≤ 0.026"},
      {"variant": "A9U G61C", "nonsense suppression": 0.197},
      {"variant": "C11G C72G", "nonsense suppression": "≤ 0.026"},
      {"variant": "U35G U55C G61C G73U", "nonsense suppression": "≤ 0.026"},
      {"variant": "C3G G15C U58G G88C", "nonsense suppression": 0.344},
      {"variant": "U22G U55C U57A G65A", "nonsense suppression": "≤ 0.026"},
      {"variant": "U20A U35G A60C G69A C82A", "nonsense suppression": "≤ 0.026"},
      {"variant": "C12U G25C U57G C83G", "nonsense suppression": "≤ 0.026"},
      {"variant": "A24U A54U", "nonsense suppression": 0.208}
    ]}
  ]
}
